Experimental findings from ChEMBL document CHEMBL3593157, “Discovery of a 1-isopropyltetrahydroisoquinoline derivative as an orally active N-type calcium channel blocker for neuropathic pain” (Bioorg Med Chem, 2015) are described below.

Data set [1] in a line: Inhibition of N-type calcium channel in human IMR-32 cells by FLIPR assay. The format is cell-based. An outline of the steps: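 Fluorometric imaging plate reader calcium assay in IMR-32 human neuroblastoma cells. Nitrendipine present to block endogenous L-type calcium channels. IC50 determined in duplicate in one experiment.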
Another data set deals with Cytochrome P450 2D6 (Homo sapiens, UniProt P10635). The experiment in a line: Inhibition of CYP2D6 in human liver microsomes using dextromethorphan as substrate preincubated for 30 mins before substrate addition measured after 20 mins by LC-MS/MS analysis. In general terms: Liver microsomes are a subcellular fraction often used to study metabolism.
Data set [2] in a line: Aqueous solubility of the compound in Japanese Pharmacopoeia 2nd fluid at pH 6.8. Type of data set: physicochemical. A digest of the protocol:
(§1)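 Solubility measured in Japanese Pharmacopoeia 1st fluid for the dissolution test (pH 1.2) and 2nd fluid (pH 6.8).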

The target in data set [3] is Voltage-gated inwardly rectifying potassium channel KCNH2 (Homo sapiens, UniProt Q12809). The data set can be described thus: Inhibition of human ERG expressed in CHO cells after 10 mins by Rb efflux assay. Type of data set: cell-based.
The target in another data set is Cytochrome P450 2C9 (Homo sapiens, UniProt P11712). The experiment in a line: Inhibition of recombinant human CYP2C9 using 7-methoxy-4-trifluoromethylcoumarin as substrate after 45 mins by fluorescence-based assay. Type of data set: ADME.
A short description of data set [4]: Aqueous solubility of the compound in Japanese Pharmacopoeia 1st fluid at pH 1.2. The format is physicochemical. A digest of the protocol:
as §1

Data set [5] in a line: Intrinsic clearance in human liver microsomes at 0.2 uM measured up to 45 mins by LC-MS/MS analysis. The conditions noted are these: read-out: CLH. The format is ADME. A digest of the protocol:
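Human liver microsomes (0.2 mg protein/mL) in 100 mM Na+–K+ phosphate buffer pH 7.4 with 1 mM NADPH and 0.1 mM EDTA, preincubated 5 min at 37 °C. Compound at 0.2 µM final, sampled at 0, 15, 30 and 45 min. Residual compound measured by LC–MS/MS. CLint = disappearance rate constant / microsomal protein, from a least-squares linear fit.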

The subject of data set [6] is Mus musculus. The experiment in a line: Antinociceptive activity in intrathecally dosed ddY mouse assessed as reduction of formalin-induced paw lifting/licking behavior administered 15 mins before formalin challenge measured after 15 to 25 mins. The format is functional. A digest of the protocol:
(§2)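 Male ddY mice given an intrathecal bolus. After 15 min, 2% formalin (20 µL) injected subcutaneously into the plantar hindpaw. Total lifting/licking time recorded for 0–10 min (first phase) and 15–25 min (second phase). Mean of n = 6 against vehicle, Dunnett's test. ED50 in nmol/body.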

Data set [7] has as its system Mus musculus. The experiment in a line: Antinociceptive activity in intrathecally dosed ddY mouse assessed as reduction of formalin-induced paw lifting/licking behavior administered 15 mins before formalin challenge measured up to 10 mins. The format is functional. An outline of the steps:
as §2

Data set [8] concerns Mus musculus. The experiment in a line: Antinociceptive activity in ddY mouse assessed as inhibition of formalin-induced paw lifting/licking behavior at 100 mg/kg, po administered 15 mins before formalin challenge measured up to 15 to 25 mins. The format is functional. An outline of the steps:
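Male ddY mice dosed orally at 100 mg/kg. 2% formalin (20 µL) injected subcutaneously into the plantar hindpaw. Lifting/licking time in the second phase (15–25 min) expressed as % inhibition.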

Data set [9] has as its system Mus musculus. The data set can be described thus: Toxicity in intrathecally dosed ddY mouse at 10 to 100 […] measured up to 25 mins. Type of data set: organism-based. The conditions noted are these: in vivo, icv_or_intrathecal.
Data set [10] has as its system Rattus norvegicus. The data set can be described thus: Neurotoxicity in Sprague-Dawley rat assessed as effect on motor coordination by measuring time spent on rod at 30 mg/kg, po by rotarod test. The format is toxicity, organism-based. The conditions noted are these: in vivo. A digest of the protocol: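 Motor coordination in Sprague-Dawley rats after oral dosing, assessed by an accelerating rotarod test.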
(Falling from the rotarod earlier than controls is read as motor impairment.)

Data set [11] in a line: Lipophilicity, log D of the compound at pH 7.4. The format is physicochemical. A digest of the protocol:
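cLogD at pH 7.4 calculated with ACD/PhysChem Batch rather than measured.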

Data set [12] relates to Rattus norvegicus. The data set can be described thus: Analgesic activity in po dosed Sprague-Dawley rat L5/L6 spinal nerve ligation model assessed as reduction of mechanical allodynia. Type of data set: functional, organism-based. An outline of the steps:
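Male Sprague-Dawley rats with L5/L6 spinal nerve ligation (Chung method). Compound given orally at 1 to 10 mg/kg. Hindpaw withdrawal threshold to mechanical stimuli measured on the operated and non-operated sides against vehicle groups, n = 8. ED50 derived from the dose-response. Dunnett's test against the operated-side vehicle group.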

Cytochrome P450 2D6, sequence (P10635 whole entry): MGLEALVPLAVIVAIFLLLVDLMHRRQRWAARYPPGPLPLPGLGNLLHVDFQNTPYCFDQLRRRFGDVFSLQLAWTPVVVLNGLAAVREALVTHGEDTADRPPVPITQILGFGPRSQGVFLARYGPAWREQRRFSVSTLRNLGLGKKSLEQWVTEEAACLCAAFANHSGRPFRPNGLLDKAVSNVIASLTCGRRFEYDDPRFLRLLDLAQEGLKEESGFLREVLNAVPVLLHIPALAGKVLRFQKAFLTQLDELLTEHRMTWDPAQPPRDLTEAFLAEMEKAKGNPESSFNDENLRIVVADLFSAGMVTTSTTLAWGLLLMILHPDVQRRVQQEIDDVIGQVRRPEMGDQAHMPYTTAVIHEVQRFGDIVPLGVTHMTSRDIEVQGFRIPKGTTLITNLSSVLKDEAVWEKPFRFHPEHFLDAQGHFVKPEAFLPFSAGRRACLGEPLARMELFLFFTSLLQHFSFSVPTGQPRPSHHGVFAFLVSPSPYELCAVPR
Cytochrome P450 2C9, sequence (P11712 whole entry): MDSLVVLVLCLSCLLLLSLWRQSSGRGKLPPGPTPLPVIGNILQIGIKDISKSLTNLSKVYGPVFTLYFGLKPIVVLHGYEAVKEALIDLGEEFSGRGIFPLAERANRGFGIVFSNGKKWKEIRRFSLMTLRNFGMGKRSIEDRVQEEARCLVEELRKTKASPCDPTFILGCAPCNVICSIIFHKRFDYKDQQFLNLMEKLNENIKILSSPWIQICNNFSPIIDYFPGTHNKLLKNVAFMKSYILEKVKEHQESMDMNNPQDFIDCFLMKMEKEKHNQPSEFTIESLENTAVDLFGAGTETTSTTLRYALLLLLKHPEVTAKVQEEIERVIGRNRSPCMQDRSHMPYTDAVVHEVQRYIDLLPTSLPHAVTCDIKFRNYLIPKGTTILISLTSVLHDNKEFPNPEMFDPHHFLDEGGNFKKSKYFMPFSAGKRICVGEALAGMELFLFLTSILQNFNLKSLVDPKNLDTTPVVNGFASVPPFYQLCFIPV
Voltage-gated inwardly rectifying potassium channel KCNH2, sequence (Q12809 whole entry): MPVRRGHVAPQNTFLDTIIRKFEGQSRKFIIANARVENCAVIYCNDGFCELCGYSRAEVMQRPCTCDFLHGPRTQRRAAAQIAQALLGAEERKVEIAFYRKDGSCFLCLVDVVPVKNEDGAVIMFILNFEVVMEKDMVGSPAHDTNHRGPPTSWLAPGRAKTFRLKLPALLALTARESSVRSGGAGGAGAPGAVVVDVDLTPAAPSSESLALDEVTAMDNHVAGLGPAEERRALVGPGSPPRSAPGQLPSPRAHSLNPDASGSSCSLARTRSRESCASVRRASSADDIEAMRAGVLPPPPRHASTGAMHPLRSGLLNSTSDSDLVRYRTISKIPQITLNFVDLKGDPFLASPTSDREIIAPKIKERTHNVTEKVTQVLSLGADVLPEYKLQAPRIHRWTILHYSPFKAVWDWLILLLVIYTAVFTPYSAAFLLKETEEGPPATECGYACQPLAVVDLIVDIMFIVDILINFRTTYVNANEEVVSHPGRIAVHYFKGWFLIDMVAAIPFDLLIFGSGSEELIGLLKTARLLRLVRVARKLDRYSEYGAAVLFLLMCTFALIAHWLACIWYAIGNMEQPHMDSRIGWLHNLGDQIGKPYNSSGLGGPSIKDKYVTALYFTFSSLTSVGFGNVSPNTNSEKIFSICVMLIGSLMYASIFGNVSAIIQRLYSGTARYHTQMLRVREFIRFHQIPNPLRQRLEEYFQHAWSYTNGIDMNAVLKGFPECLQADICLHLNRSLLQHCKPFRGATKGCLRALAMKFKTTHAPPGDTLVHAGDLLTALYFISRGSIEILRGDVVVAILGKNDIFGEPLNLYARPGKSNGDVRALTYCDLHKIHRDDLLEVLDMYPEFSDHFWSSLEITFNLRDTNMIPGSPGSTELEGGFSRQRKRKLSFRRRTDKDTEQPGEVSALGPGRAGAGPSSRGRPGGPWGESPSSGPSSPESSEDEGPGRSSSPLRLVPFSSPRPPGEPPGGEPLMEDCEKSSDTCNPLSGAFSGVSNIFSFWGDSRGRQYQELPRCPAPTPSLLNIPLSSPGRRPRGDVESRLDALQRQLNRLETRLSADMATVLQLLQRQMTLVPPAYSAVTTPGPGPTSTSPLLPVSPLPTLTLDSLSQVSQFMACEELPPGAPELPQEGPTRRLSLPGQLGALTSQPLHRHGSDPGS

Turning to `CC(C)C1c2cc(F)ccc2CCN1C(=O)CNCC1(O)CCCCC1` (stereo not drawn), the IC50 in data set [1] worked out at 1.3 µM; against Cytochrome P450 2D6 it was 0.68 µM.
On to `CC(C)(O)C1c2ccccc2CCN1C(=O)CNCC1(O)CCCCC1` (stereo not drawn), for which, in data set [1], the IC50 is 6.1 µM.
In the case of `CC1c2ccccc2CCN1C(=O)CNCC1(O)CCCCC1` (stereo not drawn), the IC50 in [1] was 2.9 µM.
Still for that read-out and setting: next, `COc1ccc2c(c1)CCN(C(=O)CNCC1(O)CCCCC1)C2C(C)C` (stereo not drawn): 1.3 µM; `CC(C)C1c2ccccc2CCN1C(=O)CNCC1(O)CCCCC1` (stereo not drawn): 1.1 µM.
For `O=C(CNCC1(O)CCCCC1)N1CCc2ccccc2[C@@H]1c1ccccc1`, the IC50 in data set [1] was 1 µM; at Cytochrome P450 2D6, less than 0.39 µM.
The like results for `Cc1cccc2c1C(C(C)C)N(C(=O)CNCC1(O)CCCCC1)CC2` (stereo not drawn) were, in that order, 1.6 µM and less than 0.78 µM.
On to `COc1cccc2c1C(C(C)C)N(C(=O)CNCC1(O)CCCCC1)CC2` (stereo not drawn), for which the IC50 in data set [1] is 1.4 µM.
With `COc1ccc2c(c1)CCN(C(=O)CNCC1(O)CCCCC1)[C@H]2C(C)C`, the IC50 in data set [1] was 2.1 µM; in data set [3], more than 100 µM; on Cytochrome P450 2C9, more than 50 µM. Further, the solubility in data set [2] and in data set [4] was more than 100 µg/mL in each case. Besides, in data set [5], the CLint scaled at 0.2 µM worked out at 188 mL/min/kg.
For `CCC(CC)C1c2ccccc2CCN1C(=O)CNCC1(O)CCCCC1` (stereo not drawn), the IC50 was 0.73 µM in data set [1] and less than 0.78 µM on Cytochrome P450 2D6.
On to `O=C(CNCC1(O)CCCCC1)N1CCc2ccccc2C1C1CCCC1` (stereo not drawn), for which the IC50 in [1] was 0.99 µM.
Still for that read-out and setting: next, `O=C(CNCC1(O)CCCCC1)N1CCc2ccccc2C1`: 8 µM.
As for `COc1ccc2c(c1)CCN(C(=O)CNCC1(O)CCCCC1)[C@@H]2C(C)C`, the Activity entry in the data set with Mus musculus [6] was “Dose-dependent effect”; with Mus musculus [7] it was “Dose-dependent effect”; in the data set on Mus musculus [9], “Non-toxic”; in the data set on Rattus norvegicus [10], “Non-toxic”; in the data set on Rattus norvegicus [12] it was “Dose-dependent effect”. The ED50 with Mus musculus [6] is listed as 25.4 nmol; in the data set on Mus musculus [7] it was more than 100 nmol. The IC50 in [1] is 1.9 µM; in [3], more than 100 µM; at Cytochrome P450 2C9, more than 50 µM. In the data set with Mus musculus [8], the inhibition in vivo at 100 mg/kg is 64%. The solubility in data set [2] and in data set [4] was more than 100 µg/mL each time. In data set [11], this molecule came in with a logD of 2.4. In data set [5], the CLint scaled at 0.2 µM was determined as 101 mL/min/kg.
Regarding `Cc1cccc2c1CCN(C(=O)CNCC1(O)CCCCC1)C2C(C)C` (stereo not drawn), the IC50 is 1.4 µM in data set [1] and less than 0.78 µM at Cytochrome P450 2D6.
In the case of `CC(C)(C)C1c2ccccc2CCN1C(=O)CNCC1(O)CCCCC1` (stereo not drawn), the values for the IC50 (in data set [1]; at Cytochrome P450 2D6) were 0.8 µM and less than 0.78 µM, respectively.
Regarding `Cc1ccc2c(c1)C(C(C)C)N(C(=O)CNCC1(O)CCCCC1)CC2` (stereo not drawn), the concentration for half-maximal inhibition (IC50) was 1.4 µM in data set [1] and less than 0.78 µM against Cytochrome P450 2D6.
Consider `CC(C)C1c2c(F)cccc2CCN1C(=O)CNCC1(O)CCCCC1` (stereo not drawn), for which the IC50 in [1] came out at 1.5 µM.
Take `COc1ccc2c(c1)C(C(C)C)N(C(=O)CNCC1(O)CCCCC1)CC2` (stereo not drawn): the half-inhibitory concentration (IC50) in [1] was 1.6 µM.
For `COC(C)(C)C1c2ccccc2CCN1C(=O)CNCC1(O)CCCCC1` (stereo not drawn), the concentration for half-maximal inhibition (IC50) in [1] stood at 3.7 µM.
In the case of `CC(C)C1c2ccc(F)cc2CCN1C(=O)CNCC1(O)CCCCC1` (stereo not drawn), the figures for the IC50 (in data set [1]; at Cytochrome P450 2D6) were 0.89 µM and 0.39 µM, respectively.
Turning to `O=C(CNCC1(O)CCCCC1)N1CCc2ccccc2C1C1CCOCC1` (stereo not drawn), the IC50 in [1] amounted to 4.1 µM.

As a reminder, the IC50 is the concentration that inhibits the measured activity by half. In general, solubility refers to how much of the substance goes into solution per volume. The low end stands for little dissolved substance, the high end for much dissolved substance. In general, inhibition in vivo refers to the share of the control response that was lost under treatment. The logD is the decadic logarithm of the distribution of all forms, ionised or not, between an organic phase and buffer at a given pH. Read a high logD as a more lipophilic compound.
